The record followed here is ChEMBL document CHEMBL3259768, “Structure-activity relationships for vitamin D3-based aromatic a-ring analogues as hedgehog pathway inhibitors” (J Med Chem, 2014).

Test system in the first assay: not listed separately
Put plainly: Inhibition of hedgehog signaling pathway-mediated GLI1 mRNA expression in mouse C3H10T1/2 cells assessed as residual activity at 5 uM after 24 hrs by RT-PCR analysis relative to 20alpha-hydroxycholesterol/22(S)-hydroxycholesterol. The format is cell-based. Conditions: C3H 10T1/2. The gist of the method: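 C3H10T1/2 cells co-treated with analogue and the oxysterol Hh activators 20α-hydroxycholesterol plus 22(S)-hydroxycholesterol (5 μM each) for 24 h. Gli1 mRNA measured by qPCR as % of OHC-only control (100%). Analogue at 5 μM, or at 0.5 μM where stated.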
On to `CC(C)CCC[C@@H](C)[C@H]1CC[C@H]2[C@@H](OC(=O)c3ccccc3Cl)CCC[C@]12C`, for which the Activity amounted to 109%.
With `CC(C)CCC[C@@H](C)[C@H]1CC[C@H]2[C@@H](OC(=O)c3cccs3)CCC[C@]12C`, the Activity is 109%.
For `COc1ccc(C(=O)O[C@H]2CCC[C@]3(C)[C@@H]([C@H](C)CCCC(C)C)CC[C@@H]23)cc1`, the Activity amounted to 113%.
Still for that read-out and setting: for `CC(C)CCC[C@@H](C)[C@H]1CC[C@H]2[C@@H](OC(=O)c3cccnc3)CCC[C@]12C` the value was 20.7%; for `CC(C)CCC[C@@H](C)[C@H]1CC[C@H]2[C@@H](OC(=O)c3cccc4cc(O)ccc34)CCC[C@]12C`, 103%.
The same measure, in the same setting: next, `CC(C)CCC[C@@H](C)[C@H]1CC[C@H]2[C@@H](OC(=O)c3ccoc3)CCC[C@]12C`: 91.5%; `CC(C)CCC[C@@H](C)[C@H]1CC[C@H]2[C@@H](OC(=O)c3ncccc3O)CCC[C@]12C`: 36.5%.

The target in a further assay is T1, Vitamin D3 receptor (Mus musculus) (UniProt P48281).
T1 sequence (whole entry): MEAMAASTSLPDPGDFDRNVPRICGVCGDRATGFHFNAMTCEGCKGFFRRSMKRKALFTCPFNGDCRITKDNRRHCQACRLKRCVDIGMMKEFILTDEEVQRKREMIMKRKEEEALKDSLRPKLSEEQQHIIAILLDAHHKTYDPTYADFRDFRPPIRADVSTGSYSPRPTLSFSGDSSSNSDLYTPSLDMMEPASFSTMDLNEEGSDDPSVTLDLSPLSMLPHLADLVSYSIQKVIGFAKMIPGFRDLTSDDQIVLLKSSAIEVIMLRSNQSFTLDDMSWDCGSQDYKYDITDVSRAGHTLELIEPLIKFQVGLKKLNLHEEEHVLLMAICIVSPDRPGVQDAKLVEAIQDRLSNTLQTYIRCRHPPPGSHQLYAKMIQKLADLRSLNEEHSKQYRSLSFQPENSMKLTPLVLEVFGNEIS
Description: Activation of VDR in mouse C3H10T1/2 cells assessed as upregulation of CYP24A1 mRNA expression at 5 uM after 24 hrs by RT-PCR analysis relative to DMSO-treated control. In kind it is cell-based. Particulars: C3H 10T1/2. The gist of the method:
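Cyp24A1 mRNA read by qPCR after 24 h exposure at 5 μM. Up-regulation normalized to DMSO control, set to 1.0.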
Regarding `CC(C)CCC[C@@H](C)[C@H]1CC[C@H]2[C@@H](OC(=O)c3ccccc3Cl)CCC[C@]12C`, the fold change (FC) is 0.9.
As to `CC(C)CCC[C@@H](C)[C@H]1CC[C@H]2[C@@H](OC(=O)c3cccs3)CCC[C@]12C`, the fold change (FC) is 1.6.
The same measure, in the same setting: next, `COc1ccc(C(=O)O[C@H]2CCC[C@]3(C)[C@@H]([C@H](C)CCCC(C)C)CC[C@@H]23)cc1`: 0.9; `CC(C)CCC[C@@H](C)[C@H]1CC[C@H]2[C@@H](OC(=O)c3cccnc3)CCC[C@]12C`: 17.1; `CC(C)CCC[C@@H](C)[C@H]1CC[C@H]2[C@@H](OC(=O)c3cccc4cc(O)ccc34)CCC[C@]12C`: 4.7.
Still for that read-out and setting: next, `CC(C)CCC[C@@H](C)[C@H]1CC[C@H]2[C@@H](OC(=O)c3ccoc3)CCC[C@]12C`: 2.2; `CC(C)CCC[C@@H](C)[C@H]1CC[C@H]2[C@@H](OC(=O)c3ncccc3O)CCC[C@]12C`: 3.1.
